Type in all cases: functional
In one assay the test system is Staphylococcus aureus. Kind of assay: Antibacterial activity against Staphylococcus aureus ATTC 25923 after 3 to 4 days by serial plate dilution method. The note with it: for MIC: Staphylococcus aureus, ATTC 25923. The method, boiled down:
(§1)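 Serial dilutions in Mueller-Hinton broth in tubes, pH adjusted to 5.0 with phosphate buffer. Inoculated with a standardized bacterial suspension and incubated 16–18 h at 37 °C. MIC is the lowest concentration with no visible growth, tested over 6.25–100 µg/mL. Zones come from an agar well diffusion assay: compounds in DMSO are added to wells in seeded agar, DMSO control, triplicate plates, 37 °C for 3–4 days, inhibition zone diameter in mm.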

The subject of the next assay is Streptococcus pyogenes. Kind of assay: Antibacterial activity against Streptococcus pyogenes after 3 to 4 days by serial plate dilution method. The note with it: for MIC: Streptococcus pyogenes. The method, boiled down: as §1
The test system of a further assay is Escherichia coli. Kind of assay: Antibacterial activity against Escherichia coli ATTC 25922 after 3 to 4 days by serial plate dilution method. The note with it: for MIC: Escherichia coli, ATTC 25922. The method, boiled down: as §1
For another assay, the system named is Aspergillus flavus. Description: Antifungal activity against Aspergillus flavus NCIM 524 after 3 to 4 days by serial plate dilution method. The note with it: for MIC: Aspergillus flavus, NCIM 524. A digest of the protocol:
(§2)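 Sabouraud agar made from peptone, glucose and agar in water, pH 5.7. Fungal spores suspended in normal saline and used to lawn the plates, which were dried 1 h at 37 °C. Wells punched and compounds added in DMSO, with a DMSO solvent control. Triplicate plates held at 37 °C for 3–4 days. Read-out is inhibition zone diameter.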

For another assay, the system named is Talaromyces marneffei. Kind of assay: Antifungal activity against recultured Penicillium marneffei after 3 to 4 days by serial plate dilution method. The note with it: for MIC: Talaromyces marneffei. A digest of the protocol:
as §2

The subject of a further assay is Pseudomonas aeruginosa. Description: Antibacterial activity against Pseudomonas aeruginosa ATCC 27853 after 3 to 4 days by serial plate dilution method. The note with it: for MIC: Pseudomonas aeruginosa, ATCC 27853. The method, boiled down:
as §1

The test system of the next assay is Aspergillus fumigatus. Description: Antifungal activity against Aspergillus fumigatus NCIM 902 after 3 to 4 days by serial plate dilution method. The note with it: for MIC: Aspergillus fumigatus, NCIM 902. The method, boiled down: as §2
For assay [1], the system named is Trichophyton mentagrophytes. Kind of assay: Antifungal activity against recultured Trichophyton mentagrophytes after 3 to 4 days by serial plate dilution method. The note with it: for MIC: Trichophyton mentagrophytes. A digest of the protocol: as §2
Another assay relates to Candida albicans. Description: Antifungal activity against Candida albicans after 3 to 4 days by serial plate dilution method. The note with it: for MIC: Candida albicans. A digest of the protocol:
as §2

In another assay the test system is Klebsiella pneumoniae. Kind of assay: Antibacterial activity against recultured Klebsiella pneumoniae after 3 to 4 days by serial plate dilution method. The note with it: for MIC: Klebsiella pneumoniae. A digest of the protocol:
as §1

Eight molecules from ChEMBL document CHEMBL1240415, “Design, synthesis and antimicrobial activities of some new quinoline derivatives carrying 1,2,3-triazole moiety” (2010) can be followed below.

By MIC is commonly meant the lowest concentration found to suppress growth. Read a high MIC as a less susceptible organism.

Converted amounts (≈) assume the structure as drawn.

With `COc1ccc2nc(C)cc(-n3cc(CNC4CC4)nn3)c2c1`, the “diameter of the inhibition zone (DIZ)” value amounted to 16 mm with Staphylococcus aureus; 12 mm in the assay on Streptococcus pyogenes; 16 mm with Escherichia coli; 14 mm in the assay with Aspergillus flavus; 18 mm with Talaromyces marneffei; 12 mm in the assay with Pseudomonas aeruginosa. The “diameter of the inhibition zone (DIZ)” value in the assay with Aspergillus fumigatus is on record as 18 mm; in [1], 15 mm; in the assay on Candida albicans, 13 mm; with Klebsiella pneumoniae it was 18 mm. Also, the MIC in the assay with Staphylococcus aureus, in the assay with Streptococcus pyogenes, against Escherichia coli, against Aspergillus flavus, with Talaromyces marneffei and in the assay with Pseudomonas aeruginosa was 6.25 µg/mL (≈ 20.2 µM) each time. For the same molecule, the MIC (with Aspergillus fumigatus; in [1]; in the assay with Candida albicans; in the assay with Klebsiella pneumoniae) was 6.25 µg/mL (≈ 20.2 µM) throughout.
Take `COc1ccc2nc(C)cc(-n3cc(CNC4CCCC4)nn3)c2c1`: the “diameter of the inhibition zone (DIZ)” value in the assay with Staphylococcus aureus was determined as 12 mm; with Streptococcus pyogenes, 12 mm; in the assay on Escherichia coli it was 12 mm; in the assay on Aspergillus flavus it was 10 mm; in the assay with Talaromyces marneffei, 10 mm; with Pseudomonas aeruginosa it was 12 mm. In addition, the “diameter of the inhibition zone (DIZ)” value in the assay on Aspergillus fumigatus is listed as 14 mm; in assay [1] it was 10 mm; in the assay with Candida albicans it was 10 mm; in the assay with Klebsiella pneumoniae it was 14 mm. Further, the MIC in the assay on Staphylococcus aureus, with Streptococcus pyogenes, with Escherichia coli, against Aspergillus flavus, against Talaromyces marneffei and against Pseudomonas aeruginosa was 6.25 µg/mL (≈ 18.5 µM) each time. For the same molecule, the MIC (in the assay on Aspergillus fumigatus; in assay [1]; against Candida albicans; with Klebsiella pneumoniae) was 6.25 µg/mL (≈ 18.5 µM) each time.
For the molecule `COc1ccc2nc(C)cc(-n3cc(CN(C)C)nn3)c2c1`, the “diameter of the inhibition zone (DIZ)” value was found to be 16 mm in the assay on Staphylococcus aureus; 14 mm in the assay with Streptococcus pyogenes; 14 mm in the assay with Escherichia coli; 12 mm in the assay on Aspergillus flavus; 18 mm in the assay on Talaromyces marneffei; 14 mm in the assay on Pseudomonas aeruginosa. Moreover, the “diameter of the inhibition zone (DIZ)” value in the assay on Aspergillus fumigatus worked out at 16 mm; in assay [1], 10 mm; in the assay with Candida albicans it was 10 mm; in the assay on Klebsiella pneumoniae, 16 mm. For the same molecule, the MIC in the assay on Staphylococcus aureus, in the assay with Streptococcus pyogenes, in the assay on Escherichia coli, against Aspergillus flavus, in the assay on Talaromyces marneffei and in the assay on Pseudomonas aeruginosa was 6.25 µg/mL (≈ 21 µM) in each case. In addition, the MIC (against Aspergillus fumigatus; in assay [1]; against Candida albicans; in the assay with Klebsiella pneumoniae) was 6.25 µg/mL (≈ 21 µM) in each case.
On to `CCN(CC)Cc1cn(-c2cc(C)nc3ccc(OC)cc23)nn1`, for which the “diameter of the inhibition zone (DIZ)” value in the assay with Staphylococcus aureus was 12 mm; in the assay with Streptococcus pyogenes, 14 mm; in the assay with Escherichia coli, 14 mm; in the assay on Aspergillus flavus it was 11 mm; with Talaromyces marneffei, under 10 mm; in the assay on Pseudomonas aeruginosa, 12 mm. Besides, the “diameter of the inhibition zone (DIZ)” value is 10 mm in the assay with Aspergillus fumigatus, 10 mm in assay [1], 11 mm in the assay on Candida albicans and 12 mm with Klebsiella pneumoniae. Besides, the MIC in the assay with Staphylococcus aureus came to 6.25 µg/mL (≈ 19.2 µM); in the assay on Streptococcus pyogenes, 6.25 µg/mL (≈ 19.2 µM); against Escherichia coli, 6.25 µg/mL (≈ 19.2 µM); in the assay on Aspergillus flavus it was 12.5 µg/mL (≈ 38.4 µM); in the assay with Talaromyces marneffei, 25 µg/mL (≈ 76.8 µM); against Pseudomonas aeruginosa it was 6.25 µg/mL (≈ 19.2 µM). Further, the minimum inhibitory concentration (MIC) in the assay with Aspergillus fumigatus amounted to 12.5 µg/mL (≈ 38.4 µM); in assay [1], 12.5 µg/mL (≈ 38.4 µM); against Candida albicans, 12.5 µg/mL (≈ 38.4 µM); in the assay with Klebsiella pneumoniae, 6.25 µg/mL (≈ 19.2 µM).
`COc1ccc2nc(C)cc(-n3cc(CN4CCCC4)nn3)c2c1`: the “diameter of the inhibition zone (DIZ)” value in the assay with Staphylococcus aureus was 10 mm; with Streptococcus pyogenes, 11 mm; in the assay on Escherichia coli it was 10 mm; in the assay with Aspergillus flavus, 11 mm; in the assay with Talaromyces marneffei, 10 mm; in the assay with Pseudomonas aeruginosa it was 12 mm. Also, the “diameter of the inhibition zone (DIZ)” value with Aspergillus fumigatus is reported as 10 mm; in assay [1], 12 mm; in the assay with Candida albicans, 10 mm; in the assay on Klebsiella pneumoniae, 11 mm. Further, the MIC with Staphylococcus aureus, in the assay on Streptococcus pyogenes, against Escherichia coli, against Aspergillus flavus, with Talaromyces marneffei and in the assay with Pseudomonas aeruginosa was 12.5 µg/mL (≈ 38.7 µM) throughout. In addition, the minimal inhibitory concentration (MIC) (in the assay on Aspergillus fumigatus; in assay [1]; against Candida albicans; against Klebsiella pneumoniae) was 12.5 µg/mL (≈ 38.7 µM) in each case.
In the case of `COc1ccc2nc(C)cc(-n3cc(CN4CCCCC4)nn3)c2c1`, the “diameter of the inhibition zone (DIZ)” value in the assay with Staphylococcus aureus was under 10 mm; in the assay with Streptococcus pyogenes, 10 mm; in the assay on Escherichia coli, 10 mm; in the assay with Aspergillus flavus it was 10 mm; in the assay on Talaromyces marneffei, 12 mm; with Pseudomonas aeruginosa it was under 10 mm. The “diameter of the inhibition zone (DIZ)” value was 10 mm in the assay with Aspergillus fumigatus, 10 mm in assay [1], 10 mm in the assay on Candida albicans and under 10 mm in the assay with Klebsiella pneumoniae. Also, the MIC stood at 50 µg/mL (≈ 148 µM) in the assay with Staphylococcus aureus; 12.5 µg/mL (≈ 37 µM) in the assay on Streptococcus pyogenes; 12.5 µg/mL (≈ 37 µM) against Escherichia coli; 12.5 µg/mL (≈ 37 µM) with Aspergillus flavus; 12.5 µg/mL (≈ 37 µM) in the assay on Talaromyces marneffei; 50 µg/mL (≈ 148 µM) in the assay on Pseudomonas aeruginosa. Moreover, the MIC in the assay with Aspergillus fumigatus is 12.5 µg/mL (≈ 37 µM); in assay [1] it was 12.5 µg/mL (≈ 37 µM); in the assay on Candida albicans, 12.5 µg/mL (≈ 37 µM); in the assay on Klebsiella pneumoniae, 50 µg/mL (≈ 148 µM).
As for `COc1ccc2nc(C)cc(-n3cc(CN4CCC(c5ccccc5)CC4)nn3)c2c1`, the “diameter of the inhibition zone (DIZ)” value with Staphylococcus aureus is given as 10 mm; in the assay with Streptococcus pyogenes it was 11 mm; in the assay with Escherichia coli, 10 mm; with Aspergillus flavus it was under 10 mm; with Talaromyces marneffei, under 10 mm; in the assay on Pseudomonas aeruginosa it was 12 mm. The “diameter of the inhibition zone (DIZ)” value in the assay on Aspergillus fumigatus is under 10 mm; in assay [1], under 10 mm; in the assay on Candida albicans, under 10 mm; in the assay on Klebsiella pneumoniae, 11 mm. Moreover, the MIC against Staphylococcus aureus amounted to 12.5 µg/mL (≈ 30.2 µM); in the assay with Streptococcus pyogenes, 12.5 µg/mL (≈ 30.2 µM); with Escherichia coli it was 12.5 µg/mL (≈ 30.2 µM); in the assay with Aspergillus flavus, 50 µg/mL (≈ 121 µM); against Talaromyces marneffei, 50 µg/mL (≈ 121 µM); in the assay on Pseudomonas aeruginosa, 12.5 µg/mL (≈ 30.2 µM). Besides, the MIC against Aspergillus fumigatus is 50 µg/mL (≈ 121 µM); in [1], 50 µg/mL (≈ 121 µM); in the assay with Candida albicans, 50 µg/mL (≈ 121 µM); in the assay on Klebsiella pneumoniae, 12.5 µg/mL (≈ 30.2 µM).
Regarding `COc1ccc2nc(C)cc(-n3cc(CN4CCN(C)CC4)nn3)c2c1`, the “diameter of the inhibition zone (DIZ)” value was found to be 16 mm in the assay on Staphylococcus aureus; 16 mm in the assay on Streptococcus pyogenes; 20 mm in the assay with Escherichia coli; 16 mm in the assay with Aspergillus flavus; 16 mm in the assay on Talaromyces marneffei; 14 mm in the assay with Pseudomonas aeruginosa. Also, the “diameter of the inhibition zone (DIZ)” value with Aspergillus fumigatus is reported as 18 mm; in [1], 14 mm; in the assay on Candida albicans, 14 mm; in the assay on Klebsiella pneumoniae, 14 mm. Besides, the MIC against Staphylococcus aureus, in the assay with Streptococcus pyogenes, in the assay on Escherichia coli, against Aspergillus flavus, in the assay with Talaromyces marneffei and in the assay on Pseudomonas aeruginosa was 6.25 µg/mL (≈ 17.7 µM) throughout. Further, the MIC (in the assay with Aspergillus fumigatus; in assay [1]; against Candida albicans; against Klebsiella pneumoniae) was 6.25 µg/mL (≈ 17.7 µM) each time.
